Our source for the Activity values is ChEMBL document CHEMBL1165958, “Compounds from Acorus tatarinowii: determination of absolute configuration by quantum computations and cAMP regulation activity” (J Nat Prod, 2010).

Activity calls are given as the source filed them. No cut-off for these calls is given here.

This assay is filed under the species Mus musculus. The assay is described as follows: Induction of cAMP level in mouse NIE115 cells at 50 uM after 30 mins by Alphascreen cAMP assay. The format is functional, cell-based. The method in brief: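 N1E-115 neuroblastoma cells exposed to each test compound at 50 µM. Intracellular cAMP measured by AlphaScreen and read out as counts per second (cps). Values reported as means with standard error of the mean. Significance marked at p < 0.05, 0.01 and 0.001.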
Consider `C=C1CC[C@@H]2[C@@](O)(C1)[C@H](C(C)C)CC[C@@]2(C)O`, for which the outcome was inactive. Next, `COc1cc(OC)c(OC)cc1CC(C)=O`: “Active”. Under `COc1cc(OC)c(C(=O)C(C)=O)cc1OC` stands “Active”; under `C[C@H]1CC[C@H]2C(C)(C)C(=O)[C@@]3(C)C[C@@H](O)[C@@]12C3`, “inactive”. Next, `CC1=CC[C@@]2(CC1=O)[C@@H](C(C)C)C(=O)C[C@@H]2C`: “inactive”; `C/C=C/c1cc(OC)c(OC)cc1OC`: “inactive”. As to `CCC(=O)c1cc(OC)c(OC)cc1OC`, the outcome was Active. As to `COc1cc(OC)c(OC)cc1C=O`, the result was Active.

In the case of `CC1=CC[C@@]2(CC1=O)[C@H](C(C)C)[C@H](O)C[C@@H]2C`, the result was inactive. Next, `COc1cc(OC)c(C(c2cc(OC)c(OC)cc2OC)[C@@H](C)O)cc1OC`: “Active”; `CC1=CC[C@]2(CC1=O)[C@@H](C)CC(=O)[C@H]2C(C)C`: “inactive”.

Consider `COc1ccc(CC(C)=O)cc1OC`, for which the result was inactive. As for `C/C=C\c1ccc(OC)c(OC)c1`, the result was inactive. Consider `C/C=C\c1cc(OC)c(OC)cc1OC`, for which the outcome was inactive.

In the case of `CC(=O)O[C@@H]1C[C@H](C)[C@@]2(CC=C(C)C(=O)C2)[C@@H]1C(C)C`, the result was inactive. Under `COc1cc(OC)c(OC)cc1/C=C\C=O` stands “Active”.
